Experimental data taken from ChEMBL document CHEMBL1629690, “Development of hexadecyloxypropyl tenofovir (CMX157) for treatment of infection caused by wild-type and nucleoside/nucleotide-resistant HIV” (Antimicrob Agents Chemother, 2010).

How the values were obtained:
[1] = tested on: Human immunodeficiency virus 1; assay: Antiviral activity against HIV1 isolate 056 expressing wild type reverse transcriptase gene by phenosense assay; assay type: functional, organism-based; details: Human immunodeficiency virus 1, isolate 056
Outline: (§1)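 In the PhenoSense recombinant virus assay, virus was tested against increasing drug concentrations. EC50 came from the inhibition curve and was compared with a drug-sensitive reference virus.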

[2] = tested on: Human immunodeficiency virus 1; assay: Antiviral activity against HIV1 isolate 057 expressing wild type reverse transcriptase gene by phenosense assay; assay type: functional, organism-based; details: Human immunodeficiency virus 1, isolate 057; outline: as §1
[3] = tested on: Human immunodeficiency virus 1; assay: Antiviral activity against HIV1 isolate 060 harboring reverse transcriptase M41L/D67N/K70R/L210W/T215Y/K219E mutant gene by phenosense assay; assay type: functional, organism-based; details: Human immunodeficiency virus 1, isolate 060
Outline: (§2)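 Recombinant-virus PhenoSense HIV assay run on a panel of 30 NRTI-resistant HIV-1 mutants and two wild-type viruses. Each virus is tested across increasing drug concentrations to give an inhibition curve and EC50. Fold change is the test recombinant EC50 divided by the EC50 of the drug-sensitive wild-type reference virus.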

[4] = tested on: Human immunodeficiency virus 1; assay: Antiviral activity against HIV1 isolate 061 harboring reverse transcriptase M41L/D67N/K70R/M184V/L210W/T215Y/K219E mutant gene by phenosense assay; assay type: functional, organism-based; details: Human immunodeficiency virus 1, isolate 061; outline: as §2
[5] = tested on: Human immunodeficiency virus 1; assay: Antiviral activity against HIV1 isolate 067 harboring reverse transcriptase A62V/D67G/T69SVG/V75I/T215I mutant gene by phenosense assay; assay type: functional, organism-based; details: Human immunodeficiency virus 1, isolate 067; outline: as §2
[6] = tested on: Human immunodeficiency virus 1; assay: Antiviral activity against HIV1 isolate 069 harboring reverse transcriptase D67E/T69SSG/V75M/M184V/L210W/T215Y mutant gene by phenosense assay; assay type: functional, organism-based; details: Human immunodeficiency virus 1, isolate 069; outline: as §2
[7] = tested on: Human immunodeficiency virus 1; assay: Antiviral activity against HIV1 isolate 153 harboring reverse transcriptase L74V mutant gene by phenosense assay; assay type: functional, organism-based; details: Human immunodeficiency virus 1, isolate 153; outline: as §2
[8] = tested on: Human immunodeficiency virus 1; assay: Antiviral activity against HIV1 isolate 157 harboring reverse transcriptase L74V/M184V mutant gene by phenosense assay; assay type: functional, organism-based; details: Human immunodeficiency virus 1, isolate 157; outline: as §2
[9] = tested on: Human immunodeficiency virus 1; assay: Antiviral activity against HIV1 isolate 162 harboring reverse transcriptase A62V/V75I/F77L/Y115F/F116Y/Q151M/M184V mutant gene by phenosense assay; assay type: functional, organism-based; details: Human immunodeficiency virus 1, isolate 162; outline: as §2
[10] = tested on: Human immunodeficiency virus 1; assay: Antiviral activity against HIV1 isolate 166 harboring reverse transcriptase L74V mutant gene obtained as site-directed mutant of NL4-3 by phenosense assay; assay type: functional, organism-based; details: Human immunodeficiency virus 1, isolate 166; outline: as §2
[11] = tested on: Human immunodeficiency virus 1; assay: Antiviral activity against HIV1 isolate 180 harboring reverse transcriptase K65R mutant gene obtained as site-directed mutant of NL4-3 by phenosense assay; assay type: functional, organism-based; details: Human immunodeficiency virus 1, isolate 180; outline: as §2
[12] = tested on: Human immunodeficiency virus 1; assay: Antiviral activity against HIV1 isolate 185 harboring reverse transcriptase T215Y mutant gene by phenosense assay; assay type: functional, organism-based; details: Human immunodeficiency virus 1, isolate 185; outline: as §2
[13] = tested on: Human immunodeficiency virus 1; assay: Antiviral activity against HIV1 isolate 192 harboring reverse transcriptase M41L/T215Y mutant gene by phenosense assay; assay type: functional, organism-based; details: Human immunodeficiency virus 1, isolate 192; outline: as §2
[14] = tested on: Human immunodeficiency virus 1; assay: Antiviral activity against HIV1 isolate 194 harboring reverse transcriptase M41L/T215Y/M184V mutant gene by phenosense assay; assay type: functional, organism-based; details: Human immunodeficiency virus 1, isolate 194; outline: as §2
[15] = tested on: Human immunodeficiency virus 1; assay: Antiviral activity against HIV1 isolate 211 harboring reverse transcriptase D67N/K70R/T215F/K219E/M184V mutant gene by phenosense assay; assay type: functional, organism-based; details: Human immunodeficiency virus 1, isolate 211
Outline: (§3)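 PhenoSense HIV recombinant virus assay: patient-derived HIV-1 with major NRTI resistance mutations tested against increasing drug concentrations to give inhibition curves. EC50 is the concentration giving 50% inhibition. Fold change is the test recombinant EC50 divided by the EC50 of a drug-sensitive wild-type reference virus. Panel of 30 NRTI-resistant isolates plus two wild-type viruses.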

[16] = tested on: Human immunodeficiency virus 1; assay: Antiviral activity against HIV1 isolate 212 harboring reverse transcriptase L210W/T215Y mutant gene by phenosense assay; assay type: functional, organism-based; details: Human immunodeficiency virus 1, isolate 212; outline: as §3
[17] = tested on: Human immunodeficiency virus 1; assay: Antiviral activity against HIV1 isolate 217 harboring reverse transcriptase D67N/K70E/M184V mutant gene by phenosense assay; assay type: functional, organism-based; details: Human immunodeficiency virus 1, isolate 217; outline: as §3
[18] = tested on: Human immunodeficiency virus 1; assay: Antiviral activity against HIV1 isolate 220 harboring reverse transcriptase K70E/M184V mutant gene by phenosense assay; assay type: functional, organism-based; details: Human immunodeficiency virus 1, isolate 220; outline: as §3
[19] = tested on: Human immunodeficiency virus 1; assay: Antiviral activity against HIV1 isolate 060 harboring reverse transcriptase M41L/D67N/K70R/L210W/T215Y/K219E mutant gene by phenosense assay relative to wild type; assay type: functional; outline: as §2
[20] = tested on: Human immunodeficiency virus 1; assay: Antiviral activity against HIV1 isolate 061 harboring reverse transcriptase M41L/D67N/K70R/M184V/L210W/T215Y/K219E mutant gene by phenosense assay relative to wild type; assay type: functional; outline: as §2
[21] = tested on: Human immunodeficiency virus 1; assay: Antiviral activity against HIV1 isolate 063 harboring reverse transcriptase M41L/D67N/K70R/M184V/L210W/T215Y/K219E mutant gene by phenosense assay relative to wild type; assay type: functional; outline: as §2
[22] = tested on: Human immunodeficiency virus 1; assay: Antiviral activity against HIV1 isolate 066 harboring reverse transcriptase 184V mutant gene by phenosense assay relative to wild type; assay type: functional; outline: as §2
[23] = tested on: Human immunodeficiency virus 1; assay: Antiviral activity against HIV1 isolate 067 harboring reverse transcriptase A62V/D67G/T69SVG/V75I/T215I mutant gene by phenosense assay relative to wild type; assay type: functional; outline: as §2
[24] = tested on: Human immunodeficiency virus 1; assay: Antiviral activity against HIV1 isolate 071 harboring reverse transcriptase 65R/S68N/184V mutant gene by phenosense assay relative to wild type; assay type: functional; outline: as §2
[25] = tested on: Human immunodeficiency virus 1; assay: Antiviral activity against HIV1 isolate 157 harboring reverse transcriptase L74V/M184V mutant gene by phenosense assay relative to wild type; assay type: functional; outline: as §2
[26] = tested on: Human immunodeficiency virus 1; assay: Antiviral activity against HIV1 isolate 160 harboring reverse transcriptase S68G/V75(I/T)/F77L/Y115F/F116Y /Q151M mutant gene by phenosense assay relative to wild type; assay type: functional; outline: as §2
[27] = tested on: Human immunodeficiency virus 1; assay: Antiviral activity against HIV1 isolate 188 harboring reverse transcriptase T215Y/M184V mutant gene by phenosense assay relative to wild type; assay type: functional; outline: as §2
[28] = tested on: Human immunodeficiency virus 1; assay: Antiviral activity against HIV1 isolate 194 harboring reverse transcriptase M41L/T215Y/M184V mutant gene by phenosense assay relative to wild type; assay type: functional; outline: as §2
[29] = tested on: Human immunodeficiency virus 1; assay: Antiviral activity against HIV1 isolate 201 harboring reverse transcriptase M41L/L210W/T215Y mutant gene by phenosense assay relative to wild type; assay type: functional; outline: as §3
[30] = tested on: Human immunodeficiency virus 1; assay: Antiviral activity against HIV1 isolate 203 harboring reverse transcriptase M41L/L210W/T215Y/M184V mutant gene by phenosense assay relative to wild type; assay type: functional; outline: as §3
[31] = tested on: Human immunodeficiency virus 1; assay: Antiviral activity against HIV1 isolate 206 harboring reverse transcriptase D67N/K70R mutant gene by phenosense assay relative to wild type; assay type: functional; outline: as §3
[32] = tested on: Human immunodeficiency virus 1; assay: Antiviral activity against HIV1 isolate 211 harboring reverse transcriptase D67N/K70R/T215F/K219E/M184V mutant gene by phenosense assay relative to wild type; assay type: functional; outline: as §3
[33] = tested on: Human immunodeficiency virus 1; assay: Antiviral activity against HIV1 isolate 212 harboring reverse transcriptase L210W/T215Y mutant gene by phenosense assay relative to wild type; assay type: functional; outline: as §3
[34] = tested on: Human immunodeficiency virus 1; assay: Antiviral activity against HIV1 isolate 215 harboring reverse transcriptase D67N/K70E mutant gene by phenosense assay relative to wild type; assay type: functional; outline: as §3
[35] = tested on: Human immunodeficiency virus 1; assay: Antiviral activity against HIV1 isolate 217 harboring reverse transcriptase D67N/K70E/M184V mutant gene by phenosense assay relative to wild type; assay type: functional; outline: as §3
[36] = tested on: Human immunodeficiency virus 1; assay: Antiviral activity against HIV1 isolate 220 harboring reverse transcriptase K70E/M184V mutant gene by phenosense assay relative to wild type; assay type: functional; outline: as §3

SMILES | EC50 [2] | EC50 [3] | EC50 [4] | EC50 [5] | EC50 [6] | EC50 [7] | EC50 [8] | EC50 [9] | EC50 [10] | EC50 [11] | EC50 [12] | EC50 [13] | EC50 [14] | EC50 [15] | EC50 [16] | EC50 [17] | EC50 [18] | fold change (FC) [19] | fold change (FC) [20] | fold change (FC) [21] | further results
Nc1nc(=O)n([C@@H]2CS[C@H](CO)O2)cc1F [EMTRICITABINE] | 1.6 µM | 11 µM | > 100 µM | 30 µM | > 100 µM | 2.1 µM | > 100 µM | > 100 µM | 1.7 µM | 13 µM | 2.6 µM | 3.1 µM | > 100 µM | > 100 µM | 2.6 µM | > 100 µM | > 100 µM | 6.9 | >63 | >88 | EC50 [1]: 0.89 µM; fold change (FC) [22]: >88; fold change (FC) [23]: 26; fold change (FC) [24]: >88; fold change (FC) [25]: >88; fold change (FC) [26]: 30; fold change (FC) [27]: >88; fold change (FC) [28]: >88; fold change (FC) [29]: 1.9; fold change (FC) [30]: >88; fold change (FC) [31]: 2.9; fold change (FC) [32]: >88; fold change (FC) [33]: 2.3; fold change (FC) [34]: 3; fold change (FC) [35]: >88; fold change (FC) [36]: >88
Nc1ccn([C@@H]2CS[C@H](CO)O2)c(=O)n1 [LAMIVUDINE] | 4.4 µM | 22 µM | > 300 µM | 46 µM | > 300 µM | 7 µM | > 300 µM | > 300 µM | 6.1 µM | 43 µM | 6.1 µM | 7.6 µM | > 300 µM | > 300 µM | 7.3 µM | > 300 µM | > 300 µM | 5.1 | >71 | >80 | EC50 [1]: 3.2 µM; fold change (FC) [22]: >80; fold change (FC) [23]: 12; fold change (FC) [24]: >80; fold change (FC) [25]: >80; fold change (FC) [26]: 24; fold change (FC) [27]: >80; fold change (FC) [28]: >80; fold change (FC) [29]: 1.6; fold change (FC) [30]: >80; fold change (FC) [31]: 2.1; fold change (FC) [32]: >80; fold change (FC) [33]: 1.9; fold change (FC) [34]: 2.9; fold change (FC) [35]: >80; fold change (FC) [36]: >80
Cc1cn([C@H]2C[C@H](N=[N+]=[N-])[C@@H](CO)O2)c(=O)[nH]c1=O [ZIDOVUDINE] | 0.017 µM | 16 µM | 2.2 µM | > 25 µM | 8.7 µM | 0.011 µM | 0.006 µM | 4.2 µM | 0.014 µM | 0.014 µM | 1 µM | 0.56 µM | 0.18 µM | 0.19 µM | 0.21 µM | 0.004 µM | 0.004 µM | 400 | 58 | 59 | fold change (FC) [22]: 0.63; fold change (FC) [23]: >920; fold change (FC) [24]: 0.41; fold change (FC) [25]: 0.22; fold change (FC) [26]: 93; fold change (FC) [27]: 2.6; fold change (FC) [28]: 6.5; fold change (FC) [29]: 98; fold change (FC) [30]: 3.2; fold change (FC) [31]: 28; fold change (FC) [32]: 7; fold change (FC) [33]: 7.6; fold change (FC) [34]: 0.21; fold change (FC) [35]: 0.15; fold change (FC) [36]: 0.13
